This is an account of results in article PMC8122083 (ACS infectious diseases, 2021).

One may read the MIC as the least concentration at which growth counts as inhibited. Read a high MIC as weaker potency. By solubility is commonly meant how much of the substance goes into solution per volume. A lower solubility goes with a poorly soluble substance. One may read the AUC as concentration integrated over time.

One series deals with H. pylori ATCC 43504. In words: H. pylori IC50 dose response. It counts as cell-based. Particulars: for IC50: Helicobacter pylori.
Series [1] relates to H. pylori SS1. Briefly: H. pylori IC50 dose response. It counts as cell-based. Particulars: for IC50: Helicobacter pylori, SS1, read-out: H. pylori SS1 pIC50 (converted).
Another series is described as follows: Cytotoxicity assay. The conditions noted are these: human, FaDu cells. Format: cell-based. The method in brief:
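FaDu cells, maintained per ATCC protocols, were seeded in EMEM with 10% FBS at 3 x 10^5 cells/ml and grown 24 h at 37°C, 5% CO2. Medium was replaced with two-fold serial dilutions of test compound in fresh medium for 72 h, then with FBS-free EMEM plus resazurin (final 0.15 mM) for 3-5 h. Fluorescence read at ex 540/em 590 nm. IC50 fitted from percent inhibition versus growth controls, converted to pIC50, and reported as mean ± S.E.M.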

Series [2] deals with panel of representative Gram-negative and Gram-positive species, including commensals. Briefly: MIC against panel of representative Gram-negative and Gram-positive species. It counts as cell-based.
The next series is described as follows: Solubility. It counts as physicochemical.
A short description of a further series: Mouse pharmacokinetics. Format: in vivo, mice.
Series [3] deals with H. pylori. In words: H. pylori murine infection model. It counts as in vivo, mouse. The conditions noted are these: compared to metronidazole control.
The test system of series [4] is H. pylori SS1. Briefly: ex vivo H. pylori infection model. Further details: species or system mouse. Particulars: 0.6 μg/mL (1.6μM), 24 hours.
Series [5] has as its system H. pylori. Briefly: H. pylori IC50 of high-throughput screening hits. Particulars: Helicobacter pylori, read-out: H. pylori IC50. Format: cell-based.
For series [6], the system named is H. pylori. The conditions noted are these: cited from earlier work.
[7] abbreviates: ATCC43504, read-out: H. pylori ATCC 43504 pIC50 (converted).

Values after ≈ are worked out from the molar mass of the structure shown. Like-named read-outs stand apart in the source and are kept apart here. Where only a bound is given, the exact number is not on record here.

For the molecule `COc1ccc(C(CO)Nc2ncnc3sc(-c4ccccc4)cc23)cc1` (centres unmarked) [Compound 25, 2-(4-methoxyphenyl)-2-((6-phenylthieno[2,3-d]pyrimidin-4-yl)amino)ethan-1-ol], the “fold increase in potency” value in the series on H. pylori ATCC 43504 (ATCC 43504 (stated for both strains), lead compounds relative to hits) was > 69 fold; with H. pylori SS1 [1] (SS1 (stated for both strains), lead compounds relative to hits), > 69 fold. In addition, the IC50 is 0.021 µM in the series with H. pylori ATCC 43504 (ATCC43504), 0.02 µM in the series on H. pylori ATCC 43504 (setting [7]) and 0.02 µM in the series on H. pylori SS1 [1]. The molecule further had an IC50 at 72 h in “Cytotoxicity assay” of 398 µM. Also, the minimum inhibitory concentration (MIC) in [2] is ≥ 16 µg/mL. Moreover, the solubility in the series “Solubility” was determined as 1 µM (≈ 0.377 µg/mL). Besides, the “exposure upon oral dosing” value in the series “Mouse pharmacokinetics” (mice, oral (PO), compared with IP) is recorded as “lower exposure”. The same molecule returned an area under the curve (AUC) in the series “Mouse pharmacokinetics” (mouse, plasma, ip, 50 mg/kg) of 31900 ng·h/mL. For the same molecule, the “efficacy in H. pylori murine infection model” value in the series on H. pylori [3] (25 mg/kg (IP)), in the series on H. pylori [3] (50 mg/kg (IP)) and with H. pylori [3] (50 mg/kg (PO)) was “did not show efficacy” each time. The “effectiveness in ex vivo model” value in the series with H. pylori SS1 [4] is given as “highly effective”. The “samples with colony counts below the limit of detection” value with H. pylori SS1 [4] (10 samples) is 6 of the 10.
Regarding `OCCCNc1ncnc2sc(-c3ccccc3)cc12` [Compound 1, 3-((6-phenylthieno[2,3-d]pyrimidin-4-yl)amino)propan-1-ol], the IC50 with H. pylori ATCC 43504 (setting [7]) was 1.58 µM; with H. pylori SS1 [1], 1.58 µM; with H. pylori [5], 1.55 µM. Moreover, in the series “Cytotoxicity assay”, the IC50 at 72 h is 126 µM.
Consider `CC[C@H]1OC(=O)[C@H](C)[C@@H](O[C@H]2C[C@@](C)(OC)[C@@H](O)[C@H](C)O2)[C@H](C)[C@@H](O[C@@H]2O[C@H](C)C[C@H](N(C)C)[C@H]2O)[C@](C)(OC)C[C@@H](C)C(=O)[C@H](C)[C@@H](O)[C@]1(C)O` [clarithromycin], for which the “H. pylori minimum inhibitory concentration (MIC)” value in the series on H. pylori [6] is 0.008 µg/mL.
